{"source": "paper PMC9099131", "about": "(Clinical and Translational Science, 2022)", "key": {"[1]": {"experiment": "Single-dose plasma pharmacokinetics of trazpiroben alone and with esomeprazole", "assay_type": "in vivo, human (healthy adults)", "details": "for AUC∞, Geometric LSM / Cmax, Geometric LSM: ANOVA", "summary_of_the_method": "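Healthy adults dosed orally with 25 mg on day 1; after a 4-day washout, the proton pump inhibitor was given at 40 mg once daily on days 8–12, with 25 mg co-dosed 1 h after it on day 11 following a ≥10 h fast. Plasma was sampled predose to 48 h and assayed by validated LC-MS/MS (0.05–50.00 ng/ml), with BLQ values set to zero. Noncompartmental parameters were derived, and ln AUC∞/Cmax were analysed by ANOVA (treatment fixed, participant random).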"}, "[2]": {"details": "ref data on file, cited from earlier work"}, "[3]": {"details": "trazpiroben 25 mg alone, N = 12"}, "[4]": {"details": "trazpiroben 25 mg and esomeprazole 40 mg, N = 12"}, "[5]": {"details": "plasma, single oral dose trazpiroben 25 mg alone, N = 12"}, "[6]": {"details": "single dose alone or in the presence of esomeprazole"}, "[7]": {"details": "single oral dose trazpiroben 25 mg alone, N = 12"}, "[8]": {"details": "single oral dose trazpiroben 25 mg with esomeprazole 40 mg once daily, N = 12"}, "[9]": {"details": "trazpiroben 25 mg with esomeprazole 40 mg vs alone"}, "[10]": {"details": "single oral dose of trazpiroben 25 mg alone on day 1"}}}
{"smiles": "O=C(O)c1cccc(CN2CN(C3CCCCC3)C3(CCN(CCCC(=O)c4ccccc4)CC3)C2=O)c1", "note": "[Trazpiroben]", "values": [{"measurement": "AUC∞, Geometric LSM", "setting": "[1]; [3]", "result": 44.03, "unit": "ng·h/mL"}, {"measurement": "Cmax, Geometric LSM", "setting": "[1]; [3]", "result": 19.76, "unit": "ng/mL"}, {"measurement": "AUC∞, Geometric LSM", "setting": "[1]; [4]", "result": 38.85, "unit": "ng·h/mL"}, {"measurement": "Cmax, Geometric LSM", "setting": "[1]; [4]", "result": 17.24, "unit": "ng/mL"}, {"measurement": "AUC∞, Geo. mean (CV%)", "setting": "[1]; [5]", "result": "44.03 (27.50) ng h/ml"}, {"measurement": "Cmax, Geo. mean (CV%)", "setting": "[1]; [5]", "result": "19.76 (36.50) ng/ml"}, {"measurement": "Tmax, Median (min, max)", "setting": "[1]; [5]", "result": "1.00 (0.50, 1.53) h"}, {"measurement": "t1/2, Mean (±SD)", "setting": "[1]; [5]", "result": "6.21 ± 3.96", "unit": "h"}, {"measurement": "approximate half-life of biphasic decline", "setting": "[1]; [6]", "result": "6 to 7", "unit": "h"}, {"measurement": "time postdose at which mean plasma concentration peaked", "setting": "[1]; [6]", "result": "around 1 h"}, {"measurement": "CL/F, Geo. mean (CV%)", "setting": "[1]; [7]", "result": "567.90 (27.50) L/h"}, {"measurement": "Vz/F, Geo. mean (CV%)", "setting": "[1]; [7]", "result": "4137.00 (77.80) L"}, {"measurement": "CL/F, Geo. mean (CV%)", "setting": "[1]; [8]", "result": "643.50 (31.10) L/h"}, {"measurement": "Vz/F, Geo. mean (CV%)", "setting": "[1]; [8]", "result": "4716.00 (102.00) L"}, {"measurement": "GMR for plasma AUC∞ lower following co-administration versus trazpiroben alone", "setting": "[1]; [9]", "result": 11.8, "unit": "%"}, {"measurement": "GMR for plasma Cmax lower following co-administration versus trazpiroben alone", "setting": "[1]; [9]", "result": 12.8, "unit": "%"}, {"measurement": "mean solubility", "setting": "[2]; pH 1.15", "result": 1210, "unit": "µg/mL"}, {"measurement": "solubility", "setting": "[2]; pH 6.97", "result": 50, "unit": "µg/mL"}, {"measurement": "vital sign and ECG parameters", "setting": "following both treatments", "result": "no clinically meaningful changes"}, {"measurement": "tolerability", "setting": "healthy adults, administration alone and alongside esomeprazole", "result": "well‐tolerated"}, {"measurement": "CNS or cardiovascular safety concerns", "setting": "single agent or co-administered with esomeprazole", "result": "no CNS or cardiovascular safety concerns were observed"}, {"measurement": "Number of participants with treatment‐emergent AEs", "setting": "[10]", "result": "2 (17) n (%)"}, {"measurement": "Participants reporting AEs: Folliculitis", "setting": "[10]", "result": "0 (0) n (%)"}, {"measurement": "Participants reporting AEs: General disorders and administration site conditions", "setting": "[10]", "result": "0 (0) n (%)"}, {"measurement": "Participants reporting AEs: Headache", "setting": "[10]", "result": "1 (8) n (%)"}, {"measurement": "Participants reporting AEs: Infections and infestations", "setting": "[10]", "result": "0 (0) n (%)"}, {"measurement": "Participants reporting AEs: Influenza‐like illness", "setting": "[10]", "result": "0 (0) n (%)"}, {"measurement": "Participants reporting AEs: Menstruation delayed", "setting": "[10]", "result": "0 (0) n (%)"}, {"measurement": "Participants reporting AEs: Nervous system disorders", "setting": "[10]", "result": "1 (8) n (%)"}, {"measurement": "Participants reporting AEs: Oropharyngeal pain", "setting": "[10]", "result": "0 (0) n (%)"}, {"measurement": "Participants reporting AEs: Reproductive system and breast disorders", "setting": "[10]", "result": "0 (0) n (%)"}, {"measurement": "Participants reporting AEs: Respiratory, thoracic, and mediastinal disorders", "setting": "[10]", "result": "1 (8) n (%)"}, {"measurement": "Participants reporting AEs: Throat irritation", "setting": "[10]", "result": "1 (8) n (%)"}, {"measurement": "Participants reporting AEs: Vessel puncture site pain", "setting": "[10]", "result": "0 (0) n (%)"}, {"measurement": "Participants reporting AEs: Vessel puncture site reaction", "setting": "[10]", "result": "0 (0) n (%)"}, {"measurement": "deaths, serious AEs, discontinuations due to AEs", "setting": "whole study, 12 participants", "result": "No deaths, serious AEs, or discontinuations due to AEs were reported"}]}
